The subject of one data set is MCF7. As to the kind of experiment: Antiproliferative activity against human MCF7 cells after 72 hrs by MTT assay. The class given is functional, cell-based. The settings on record: MCF7, 72 h. Summed up: (§1)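 Cells in exponential growth plated at 3,000 per well, left 24 h, then medium replaced with fresh medium carrying a range of compound concentrations; 72 h exposure, MTT read at 570 nm.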
On the technique in general: Tetrazolium assays rely on reduction of a dye to a coloured formazan, in cell work by metabolically active cells.

The next data set concerns MGC-803. As to the kind of experiment: Antiproliferative activity against human MGC803 cells after 72 hrs by MTT assay. Type of data set: functional, cell-based. The settings on record: MGC-803, 72 h. Summed up:
as §1

For the next data set, the system named is ECa-109 cell line. Kind of data set: Antiproliferative activity against human EC109 cells after 72 hrs by MTT assay. The class given is functional, cell-based. The settings on record: ECa-109, 72 h. In short, it runs like this:
as §1

The subject of data set [1] is HGC-27. As to the kind of experiment: Antiproliferative activity against human HGC27 cells after 72 hrs by MTT assay. The class given is functional, cell-based. The settings on record: HGC-27, 72 h. Summed up: as §1
The test system of another data set is GES1. As to the kind of experiment: Cytotoxicity against human GES-1 cells assessed as reduction in cell viability after 72 hrs by MTT assay. Type of data set: cell-based. The settings on record: GES1, 72 h. Summed up: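 Normal human gastric epithelial cells in exponential growth seeded at 3,000 cells/well, allowed 24 h, then medium replaced with fresh medium containing a range of compound concentrations. Exposure 72 h, then MTT, viability read at 570 nm.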

Data set [2] concerns HGC-27. Kind of data set: Induction of apoptosis in human HGC27 cells assessed as formation of apoptotic bodies at 2 to 5 uM after 24 hrs by Hoechst 33258 staining-based fluorescence microscopy. The class given is functional, cell-based. In short, it runs like this:
(§2)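 HGC-27 at 2×10⁵/well attached overnight, exposed to compound at several concentrations for 24 h, then stained with Hoechst 33258 for 30 min in the dark. Morphology scored by fluorescence microscopy.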

The subject of data set [3] is HGC-27. Kind of data set: Induction of apoptosis in human HGC27 cells assessed as apoptotic cells at 1 uM after 24 hrs by Annexin-V-FITC/propidium iodide-double staining based flow cytometry (reference value: 1.8%). Type of data set: functional. (Flow cytometry measures light scatter and fluorescence of single cells or particles in a stream.)
For data set [4], the system named is HGC-27. As to the kind of experiment: Induction of apoptosis in human HGC27 cells assessed as increase in cleaved caspase 3 expression after 24 hrs by Western blot analysis. Type of data set: functional, cell-based. In short, it runs like this: (§3)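 HGC-27 exposed to compound at several concentrations for 24 h, lysed in RIPA with protease inhibitors for 30 min, spun at 12,000 rpm for 10 min at 4 °C. Protein measured by BCA, run on SDS-PAGE, transferred to nitrocellulose. Blocked with 5% skim milk for 2 h, primary antibodies overnight at 4 °C, secondary 1:5000 for 2 h, ECL detection.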
(In general: In western blotting, separated proteins are transferred to a membrane and probed.)

The test system of data set [5] is HGC-27. Kind of data set: Inhibition of colony formation in human HGC27 cells at 4 uM after 9 days by crystal violet staining based assay. The class given is functional. The conditions noted are these: HGC-27, 216 h. In short, it runs like this: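 HGC-27 seeded at 1000 cells/well, 24 h, then fresh medium with compound for 9 days. PBS washes, 4% paraformaldehyde fixation, 0.1% crystal violet stain. Colonies (>10 cells) counted from images. Inhibition rate = (1 − treated count/control count) × 100%. Triplicate.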

Data set [6] has as its system HGC-27. As to the kind of experiment: Induction of apoptosis in human HGC27 cells assessed as cell rounding at 2 to 5 uM after 24 hrs by Hoechst 33258 staining-based fluorescence microscopy. Type of data set: functional. Summed up: as §2
Data set [7] has as its system HGC-27. Kind of data set: Induction of apoptosis in human HGC27 cells assessed as chromatin shrinkage at 2 to 5 uM after 24 hrs by Hoechst 33258 staining-based fluorescence microscopy. The class given is functional, cell-based. Summed up: as §2
The test system of data set [8] is HGC-27. Kind of data set: Induction of apoptosis in human HGC27 cells assessed as decrease in Bcl2 expression up to 5 uM after 24 hrs by Western blot analysis. The class given is functional, cell-based. Summed up:
as §3

Data set [9] in a line: Selectivity index, ratio of IC50 for human GES-1 cells to IC50 for human HGC27 cells. Type of data set: toxicity. The settings on record: GES-1 cells and HGC27 cells, read-out: Ratio IC50. In short, it runs like this: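 GES-1 normal gastric epithelial cells and HGC-27 tested by the same MTT protocol (3,000 cells/well, 24 h attachment, 72 h exposure, 570 nm). SI calculated as IC50(GES-1)/IC50(HGC-27). IC50s are means ± SD of three independent experiments.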

For data set [10], the system named is HGC-27. Kind of data set: Antimigratory activity in human HGC27 cells after 48 hrs by wound healing assay. Type of data set: functional, cell-based. Summed up:
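HGC-27 grown in 24-well plates, monolayer scratched with a 10 µL pipette tip, then exposed to compound at several concentrations. Wound closure photographed by inverted microscope after the incubation times stated.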

Data set [11] has as its system HGC-27. Kind of data set: Induction of apoptosis in human HGC27 cells assessed as increase in Bax expression after 24 hrs by Western blot analysis. The class given is functional, cell-based. Summed up: as §3
The test system of data set [12] is HGC-27. Kind of data set: Induction of apoptosis in human HGC27 cells assessed as apoptotic cells at 5 uM after 24 hrs by Annexin-V-FITC/propidium iodide-double staining based flow cytometry (reference value: 1.8%). Type of data set: functional.
Data set [13] deals with HGC-27. Kind of data set: Induction of apoptosis in human HGC27 cells assessed as apoptotic cells at 2 uM after 24 hrs by Annexin-V-FITC/propidium iodide-double staining based flow cytometry (reference value: 1.8%). Type of data set: functional.
Data set [14] has as its system HGC-27. As to the kind of experiment: Induction of apoptosis in human HGC27 cells assessed as increase in cleaved caspase 9 expression after 24 hrs by Western blot analysis. The class given is functional, cell-based. Summed up: as §3
In data set [15] the test system is HGC-27. As to the kind of experiment: Induction of apoptosis in human HGC27 cells after 24 hrs by Annexin-V-FITC/propidium iodide-double staining based flow cytometry. Type of data set: functional, cell-based.

Molecules are shown by their SMILES. Activity calls are given as the source filed them. The calls are words filed in the database; no cut-off is given here. Where only a bound is given, the exact number is not on record here.

`CCCSc1nc(Sc2nnnn2CCN(C)C)c2nc(Nc3ccccc3)sc2n1`: the IC50 (commonly the concentration needed to halve the response being measured) in the data set on MCF7 is 14.5 µM; in the data set with MGC-803, 18.5 µM; with ECa-109 cell line it was above 64 µM; in the data set on HGC-27 [1], 6.51 µM.

For the molecule `CCCSc1nc(Sc2ccc(Cl)cc2)c2nc(Nc3ccccc3)sc2n1`, the IC50 in the data set with MCF7 was 44.2 µM; in the data set on MGC-803, 9.33 µM; in the data set with ECa-109 cell line it was 19.6 µM; in the data set with HGC-27 [1], 8.87 µM.

`CCCSc1nc(Sc2ccc(C)cc2)c2nc(Nc3cccc4ccccc34)sc2n1`: the IC50 was above 64 µM with MCF7, 46.2 µM in the data set on MGC-803, above 64 µM with ECa-109 cell line and above 64 µM in the data set on HGC-27 [1].

Take `CCCSc1nc(Sc2ccc(C)cc2)c2nc(Nc3ccccc3)sc2n1`: the IC50 is above 64 µM with MCF7, 4.73 µM with MGC-803, 25 µM in the data set on ECa-109 cell line and 4.65 µM with HGC-27 [1].

With `CCCSc1nc(Sc2nccn2C)c2nc(Nc3ccccc3)sc2n1`, the IC50 is above 64 µM with MCF7, 30 µM in the data set on MGC-803, above 64 µM with ECa-109 cell line and 4.03 µM with HGC-27 [1].

As to `CCCSc1nc(Sc2nc3ccccc3s2)c2nc(Nc3ccccc3)sc2n1`, the IC50 in the data set with MCF7 was above 64 µM; in the data set with MGC-803, 14.2 µM; with ECa-109 cell line, 24.3 µM; with HGC-27 [1] it was 12.2 µM.

As for `CCCSc1nc(Sc2ccc(C)cc2)c2nc(Nc3cc(OC)c(OC)c(OC)c3)sc2n1`, the IC50 is above 64 µM with MCF7, above 64 µM with MGC-803, 23.9 µM with ECa-109 cell line and 6.03 µM in the data set on HGC-27 [1].

Consider `CCCSc1nc(Sc2nncs2)c2nc(Nc3cccc4ccccc34)sc2n1`, for which the IC50 in the data set with MCF7 is above 64 µM; in the data set on MGC-803, above 64 µM; in the data set with ECa-109 cell line it was above 64 µM; with HGC-27 [1], 22.7 µM.

Turning to `CCCSc1nc(Sc2ccc(C)cc2)c2nc(Nc3ccccn3)sc2n1`, the IC50 in the data set on MCF7 is 34.2 µM; with MGC-803, above 64 µM; in the data set with ECa-109 cell line, above 64 µM; in the data set on HGC-27 [1] it was 7.28 µM.

For `CCCSc1nc(Sc2nncs2)c2nc(Nc3ccccn3)sc2n1`, the concentration for half-maximal inhibition (IC50) in the data set with MCF7 was 11.6 µM; in the data set with MGC-803, 10.2 µM; in the data set with ECa-109 cell line it was above 64 µM; in the data set with HGC-27 [1], 18.2 µM.

Turning to `CCCSc1nc(Sc2nccs2)c2nc(Nc3ccccc3)sc2n1`, the concentration for half-maximal inhibition (IC50) in the data set with MCF7 is above 64 µM; in the data set on MGC-803, 23.4 µM; in the data set with ECa-109 cell line, above 64 µM; in the data set on HGC-27 [1], 2.21 µM.

In the case of `c1ccc(CSc2nc(Sc3nncs3)c3nc(Nc4ccccc4)sc3n2)cc1`, the IC50 in the data set with MCF7 is 38.7 µM; in the data set on MGC-803 it was above 64 µM; in the data set with ECa-109 cell line, 10.6 µM; with HGC-27 [1] it was 18.9 µM.

`O=c1[nH]cc(F)c(=O)[nH]1` [FLUOROURACIL]: the IC50 in the data set on MCF7 stood at 7.21 µM; in the data set with ECa-109 cell line, 5.01 µM; with HGC-27 [1], 11 µM; in the data set with GES1, 8.59 µM.

As for `CCCSc1nc(Sc2ncccn2)c2nc(Nc3ccccc3)sc2n1`, the concentration for half-maximal inhibition (IC50) stood at 13.2 µM in the data set with MCF7, 9.82 µM in the data set with MGC-803, 49.6 µM in the data set with ECa-109 cell line and 9.55 µM in the data set with HGC-27 [1].

Turning to `CCCSc1nc(Sc2nnc(N)s2)c2nc(Nc3ccccc3)sc2n1`, the IC50 with MCF7 is above 64 µM; in the data set on MGC-803, 12.8 µM; in the data set on ECa-109 cell line, above 64 µM; in the data set with HGC-27 [1], above 64 µM.

As for `Cc1ccc(Sc2nc(SCc3ccccc3)nc3sc(Nc4ccccc4)nc23)cc1`, the outcome in the data set with HGC-27 [2], in the data set with HGC-27 [6], in the data set on HGC-27 [7] and in the data set with HGC-27 [8] was Active. Further, the Activity in the data set with HGC-27 [3] is 10.01%; in the data set with HGC-27 [4], “Dose-dependent effect”; in the data set with HGC-27 [10] it was “Dose-dependent effect”; in the data set on HGC-27 [11], “Dose-dependent effect”; in the data set with HGC-27 [12], 67.9%; in the data set on HGC-27 [13], 31.8%. The Activity result in the data set with HGC-27 [14] and in the data set on HGC-27 [15] was “Dose-dependent effect” each time. Also, the IC50 with MCF7 was determined as 8.55 µM; with MGC-803, 12.2 µM; in the data set on ECa-109 cell line it was 2.69 µM; in the data set on HGC-27 [1], 1.22 µM; in the data set with GES1, 29.4 µM. Moreover, in the data set with HGC-27 [5], the inhibition (as a rule, the share of the control response that was lost under treatment) at 4 µM came to 79%. Also, in data set [9], the selectivity ratio was determined as 24.1.

As to `CCCSc1nc(Sc2nncs2)c2nc(Nc3ccccc3)sc2n1`, the IC50 was 8.55 µM in the data set on MCF7, 10.7 µM in the data set on MGC-803, above 64 µM in the data set on ECa-109 cell line and 5.07 µM in the data set with HGC-27 [1].

For the molecule `CCCSc1nc(Sc2ncccn2)c2nc(Nc3ccccn3)sc2n1`, the IC50 was above 64 µM with MCF7, 11.2 µM with MGC-803, above 64 µM in the data set with ECa-109 cell line and 12.2 µM with HGC-27 [1].

These data come from ChEMBL document CHEMBL4130366, “Design, synthesis and antiproliferative activity of thiazolo[5,4-d]pyrimidine derivatives through the atom replacement strategy” (Eur J Med Chem, 2017).
